ChEMBL document CHEMBL5724801, “EUbOPEN Chemogenomics Library - Multiplex” (2024)
Where “and” joins values, the source holds several entries; their conditions need not be identical. Equal entries are not always repeated.

The compounds below were run on HEK-293T (assay: Multiplex assay against HEK293T). Conditions: human, 12 h, 1 µM, compound concentration 1 uM.
Assay type: toxicity, cell-based
Procedure, shortened: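 Live cells carried four stains from seeding: Hoechst33342, BioTracker Green Microtubule Cytoskeleton Dye, MitoTracker Red and Annexin V Alexa Fluor 680. They were imaged on a CQ1 microscope at 37°C and 5% CO2 after compound addition. Using CellPathfinder machine-learning gating, cells were split into Hoechst high-intensity objects or normal cells, normal cells into healthy, pyknosed or fragmented nuclei, and pyknosed cells into mitotic or apoptotic; tubulin, mitochondrial-mass and membrane-permeability phenotypes are per cents of healthy-nucleus cells.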

Row | SMILES | Population Apoptotic (%) | Population Fragmented Nuclei (%) | Population Healthy Nuclei (%) | Population Hoechst High Intensity Objects (%) | Population Membrane Permeable-Phenotype (%) | Population Mitochondria Different-Phenotype (%) | Population Mitotic Cells (%) | Population Normal (%) | Population Pyknosed Nuclei (%) | Population Tubulin-Different-Phenotype (%)
1 | Cc1ccc(OCC(O)C(C)NC(C)C)c2c1CCC2.Cl (stereo not drawn) | 34% and 45% | 6% and 5% | 81% and 84% | 5% | 0 | 54% and 65% | 65% and 54% | 94% | 12% and 10% | 40% and 22%
2 | COc1cc(OC2CCN(C(C)=O)CC2)ccc1C(=O)N1CCC(N2C(=O)OCc3ccccc32)CC1 | 28% and 48% | 5% | 83% and 76% | 7% | 0 | 37% and 59% | 71% and 51% | 92% | 11% and 18% | 26% and 21%
3 | Cn1cc(C(=O)OCC2CCN(CCNS(C)(=O)=O)CC2)c2ccccc21 | 39% and 56% | 5% and 9% | 83% and 76% | 7% and 8% | 0 | 35% and 62% | 60% and 43% | 92% and 91% | 10% and 14% | 22% and 28%
4 | C[C@H](NC(=O)CNC(=O)c1cccc(Cl)c1)c1ccccc1 | 33% and 48% | 5% and 6% | 79% and 84% | 8% and 4% | 0 | 39% and 52% | 66% and 51% | 91% and 95% | 15% and 9% | 29% and 17%

Same assay, conditions: human, 12 h, 1 µM, compound concentration 1 uM

Row | SMILES | Total Cell Count
5 | Cc1ccc(OCC(O)C(C)NC(C)C)c2c1CCC2.Cl (stereo not drawn) | 409 and 360
6 | COc1cc(OC2CCN(C(C)=O)CC2)ccc1C(=O)N1CCC(N2C(=O)OCc3ccccc32)CC1 | 477 and 381
7 | Cn1cc(C(=O)OCC2CCN(CCNS(C)(=O)=O)CC2)c2ccccc21 | 466 and 248
8 | C[C@H](NC(=O)CNC(=O)c1cccc(Cl)c1)c1ccccc1 | 449 and 384

Same assay, conditions: human, 12 h, 10 µM, compound concentration 10 uM

Row | SMILES | Population Apoptotic (%) | Population Fragmented Nuclei (%) | Population Healthy Nuclei (%) | Population Membrane Permeable-Phenotype (%) | Population Mitochondria Different-Phenotype (%) | Population Mitotic Cells (%) | Population Normal (%) | Population Pyknosed Nuclei (%) | Population Tubulin-Different-Phenotype (%) | Total Cell Count
9 | Cc1ccc(OCC(O)C(C)NC(C)C)c2c1CCC2.Cl (stereo not drawn) | 43% | 7% and 9% | 67% and 76% | 0 | 66% and 79% | 56% | 96% and 81% | 25% and 14% | 61% and 59% | 247 and 323
10 | COc1cc(OC2CCN(C(C)=O)CC2)ccc1C(=O)N1CCC(N2C(=O)OCc3ccccc32)CC1 | 40% and 67% | 9% and 4% | 77% and 80% | 0 | 57% and 77% | 60% and 32% | 91% and 93% | 13% and 14% | 47% and 40% | 436 and 316
11 | Cn1cc(C(=O)OCC2CCN(CCNS(C)(=O)=O)CC2)c2ccccc21 | 47% and 43% | 10% | 73% and 71% | 0 | 55% and 73% | 52% and 56% | 93% and 89% | 15% and 18% | 53% and 47% | 479 and 393
12 | C[C@H](NC(=O)CNC(=O)c1cccc(Cl)c1)c1ccccc1 | 41% and 58% | 6% and 7% | 76% and 77% | 0 | 54% and 61% | 58% and 41% | 92% and 86% | 17% and 15% | 39% and 33% | 362 and 272

Same assay, conditions: human, 12 h, 10 µM, compound concentration 10 uM

Row | SMILES | Population Hoechst High Intensity Objects (%)
13 | COc1cc(OC2CCN(C(C)=O)CC2)ccc1C(=O)N1CCC(N2C(=O)OCc3ccccc32)CC1 | 8% and 6%
14 | Cn1cc(C(=O)OCC2CCN(CCNS(C)(=O)=O)CC2)c2ccccc21 | 6% and 10%
15 | C[C@H](NC(=O)CNC(=O)c1cccc(Cl)c1)c1ccccc1 | 7% and 13%

Same assay, conditions: human, 24 h, 1 µM, compound concentration 1 uM

Row | SMILES | Population Apoptotic (%) | Population Fragmented Nuclei (%) | Population Healthy Nuclei (%) | Population Hoechst High Intensity Objects (%) | Population Membrane Permeable-Phenotype (%) | Population Mitochondria Different-Phenotype (%) | Population Mitotic Cells (%) | Population Normal (%) | Population Pyknosed Nuclei (%) | Population Tubulin-Different-Phenotype (%)
16 | Cc1ccc(OCC(O)C(C)NC(C)C)c2c1CCC2.Cl (stereo not drawn) | 35% and 28% | 6% and 7% | 80% and 83% | 3% and 4% | 0% | 38% and 45% | 64% and 71% | 96% and 95% | 12% and 9% | 25% and 17%
17 | COc1cc(OC2CCN(C(C)=O)CC2)ccc1C(=O)N1CCC(N2C(=O)OCc3ccccc32)CC1 | 28% and 48% | 9% and 7% | 78% and 80% | 4% and 6% | 2% and 0% | 25% and 40% | 71% and 51% | 95% and 93% | 11% and 12% | 17% and 15%
18 | Cn1cc(C(=O)OCC2CCN(CCNS(C)(=O)=O)CC2)c2ccccc21 | 29% and 48% | 6% and 12% | 82% and 76% | 4% and 5% | 1% and 0% | 21% and 42% | 70% and 51% | 95% and 94% | 10% | 16% and 17%
19 | C[C@H](NC(=O)CNC(=O)c1cccc(Cl)c1)c1ccccc1 | 23% and 45% | 9% and 7% | 80% and 84% | 4% and 2% | 1% and 0% | 25% and 32% | 76% and 54% | 95% and 97% | 10% and 7% | 15% and 9%

Same assay, conditions: human, 24 h, 1 µM, compound concentration 1 uM

Row | SMILES | Total Cell Count
20 | Cc1ccc(OCC(O)C(C)NC(C)C)c2c1CCC2.Cl (stereo not drawn) | 548 and 444
21 | COc1cc(OC2CCN(C(C)=O)CC2)ccc1C(=O)N1CCC(N2C(=O)OCc3ccccc32)CC1 | 598 and 491
22 | Cn1cc(C(=O)OCC2CCN(CCNS(C)(=O)=O)CC2)c2ccccc21 | 650 and 283
23 | C[C@H](NC(=O)CNC(=O)c1cccc(Cl)c1)c1ccccc1 | 646 and 476

Same assay, conditions: human, 24 h, 10 µM, compound concentration 10 uM

Row | SMILES | Population Apoptotic (%) | Population Fragmented Nuclei (%) | Population Healthy Nuclei (%) | Population Hoechst High Intensity Objects (%) | Population Membrane Permeable-Phenotype (%) | Population Mitochondria Different-Phenotype (%) | Population Mitotic Cells (%) | Population Normal (%) | Population Pyknosed Nuclei (%) | Population Tubulin-Different-Phenotype (%)
24 | Cc1ccc(OCC(O)C(C)NC(C)C)c2c1CCC2.Cl (stereo not drawn) | 46% and 50% | 11% and 9% | 71% and 78% | 5% and 11% | 1% and 0% | 53% and 60% | 53% and 50% | 94% and 88% | 17% and 11% | 47%
25 | COc1cc(OC2CCN(C(C)=O)CC2)ccc1C(=O)N1CCC(N2C(=O)OCc3ccccc32)CC1 | 31% and 49% | 8% and 7% | 78% | 3% and 4% | 0% | 44% and 58% | 68% and 50% | 96% and 95% | 13% and 14% | 36% and 29%
26 | Cn1cc(C(=O)OCC2CCN(CCNS(C)(=O)=O)CC2)c2ccccc21 | 35% and 48% | 11% and 10% | 74% and 79% | 5% and 6% | 1% and 0% | 43% and 56% | 64% and 51% | 94% and 93% | 13% and 9% | 50% and 37%
27 | C[C@H](NC(=O)CNC(=O)c1cccc(Cl)c1)c1ccccc1 | 43% and 58% | 9% and 10% | 77% and 78% | 4% and 9% | 0% | 39% and 49% | 56% and 41% | 95% and 90% | 12% and 11% | 25% and 19%

Same assay, conditions: human, 24 h, 10 µM, compound concentration 10 uM

Row | SMILES | Total Cell Count
28 | Cc1ccc(OCC(O)C(C)NC(C)C)c2c1CCC2.Cl (stereo not drawn) | 334 and 399
29 | COc1cc(OC2CCN(C(C)=O)CC2)ccc1C(=O)N1CCC(N2C(=O)OCc3ccccc32)CC1 | 523 and 393
30 | Cn1cc(C(=O)OCC2CCN(CCNS(C)(=O)=O)CC2)c2ccccc21 | 587 and 491
31 | C[C@H](NC(=O)CNC(=O)c1cccc(Cl)c1)c1ccccc1 | 505 and 303

Same assay, conditions: human, 48 h, 1 µM, compound concentration 1 uM

Row | SMILES | Population Apoptotic (%) | Population Fragmented Nuclei (%) | Population Healthy Nuclei (%) | Population Hoechst High Intensity Objects (%) | Population Membrane Permeable-Phenotype (%) | Population Mitochondria Different-Phenotype (%) | Population Mitotic Cells (%) | Population Normal (%) | Population Pyknosed Nuclei (%) | Population Tubulin-Different-Phenotype (%)
32 | Cc1ccc(OCC(O)C(C)NC(C)C)c2c1CCC2.Cl (stereo not drawn) | 24% and 26% | 12% and 11% | 79% and 81% | 3% and 1% | 0% | 28% and 27% | 75% and 73% | 96% and 98% | 8% and 7% | 14%
33 | COc1cc(OC2CCN(C(C)=O)CC2)ccc1C(=O)N1CCC(N2C(=O)OCc3ccccc32)CC1 | 20% and 33% | 13% and 11% | 78% and 80% | 3% and 2% | 1% | 19% and 23% | 79% and 66% | 96% and 97% | 8% and 7% | 13% and 12%
34 | Cn1cc(C(=O)OCC2CCN(CCNS(C)(=O)=O)CC2)c2ccccc21 | 25% and 44% | 12% and 11% | 78% and 82% | 3% and 4% | 1% and 3% | 12% and 23% | 74% and 55% | 96% and 95% | 8% and 6% | 10% and 11%
35 | C[C@H](NC(=O)CNC(=O)c1cccc(Cl)c1)c1ccccc1 | 19% and 30% | 13% | 80% and 81% | 3% and 2% | 0% and 2% | 15% and 16% | 80% and 70% | 96% and 97% | 5% | 12% and 6%

Same assay, conditions: human, 48 h, 1 µM, compound concentration 1 uM

Row | SMILES | Total Cell Count
36 | Cc1ccc(OCC(O)C(C)NC(C)C)c2c1CCC2.Cl (stereo not drawn) | 804 and 660
37 | COc1cc(OC2CCN(C(C)=O)CC2)ccc1C(=O)N1CCC(N2C(=O)OCc3ccccc32)CC1 | 902 and 655
38 | Cn1cc(C(=O)OCC2CCN(CCNS(C)(=O)=O)CC2)c2ccccc21 | 1090 and 490
39 | C[C@H](NC(=O)CNC(=O)c1cccc(Cl)c1)c1ccccc1 | 984 and 606

Same assay, conditions: human, 48 h, 10 µM, compound concentration 10 uM

Row | SMILES | Population Apoptotic (%) | Population Fragmented Nuclei (%) | Population Healthy Nuclei (%) | Population Hoechst High Intensity Objects (%) | Population Membrane Permeable-Phenotype (%) | Population Mitochondria Different-Phenotype (%) | Population Mitotic Cells (%) | Population Normal (%) | Population Pyknosed Nuclei (%) | Population Tubulin-Different-Phenotype (%)
40 | Cc1ccc(OCC(O)C(C)NC(C)C)c2c1CCC2.Cl (stereo not drawn) | 40% and 34% | 10% and 11% | 74% and 80% | 5% | 0% and 1% | 48% and 39% | 59% and 66% | 94% | 14% and 8% | 43% and 41%
41 | COc1cc(OC2CCN(C(C)=O)CC2)ccc1C(=O)N1CCC(N2C(=O)OCc3ccccc32)CC1 | 36% | 13% and 12% | 78% and 80% | 4% and 3% | 0% | 30% and 39% | 63% | 95% and 96% | 8% and 7% | 21% and 16%
42 | Cn1cc(C(=O)OCC2CCN(CCNS(C)(=O)=O)CC2)c2ccccc21 | 38% | 16% and 13% | 77% and 79% | 6% and 4% | 1% and 0% | 31% and 37% | 61% | 93% and 95% | 6% | 28% and 26%
43 | C[C@H](NC(=O)CNC(=O)c1cccc(Cl)c1)c1ccccc1 | 44% and 35% | 15% and 19% | 77% and 72% | 1% and 2% | 0% | 26% and 28% | 55% and 64% | 98% and 97% | 7% | 18% and 16%

Same assay, conditions: human, 48 h, 10 µM, compound concentration 10 uM

Row | SMILES | Total Cell Count
44 | Cc1ccc(OCC(O)C(C)NC(C)C)c2c1CCC2.Cl (stereo not drawn) | 435 and 611
45 | COc1cc(OC2CCN(C(C)=O)CC2)ccc1C(=O)N1CCC(N2C(=O)OCc3ccccc32)CC1 | 813 and 625
46 | Cn1cc(C(=O)OCC2CCN(CCNS(C)(=O)=O)CC2)c2ccccc21 | 883 and 758
47 | C[C@H](NC(=O)CNC(=O)c1cccc(Cl)c1)c1ccccc1 | 735 and 462
